Values after ≈ are worked out from the molar mass of the structure shown. Active and inactive are the calls of the source. The rule behind the calls is not given here.
Tests used:
Staphylococcus aureus [1] = test: Antibacterial activity against community acquired methicillin-resistant Staphylococcus aureus HT20041010 in CCY media; assay type: functional
Procedure, shortened: (§1)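 MIC by CLSI-standard broth microdilution, run both in Mueller-Hinton broth and in casein hydrolysate-yeast extract (CCY) medium. Inoculum 5 × 10^5 CFU/ml.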

Staphylococcus aureus [2] = test: Antibacterial activity against community acquired methicillin-resistant Staphylococcus aureus HT20020488 in Mueller-Hinton medium; assay type: functional; procedure, shortened: as §1
Staphylococcus aureus [3] = test: Increase in Panton-Valentine leukocidin level in Staphylococcus aureus LUG855 in CCY medium; assay type: functional, organism-based
Procedure, shortened: (§2)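 Viable counts by plating diluted broth. Supernatant PVL measured by sandwich ELISA. μg PVL per log10 CFU is expressed as a percentage of the drug-free control. Means ± SD of five (LUG855) or three (clinical isolates) experiments. One-way ANOVA with Dunnett's test.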

Staphylococcus aureus [4] = test: Antibacterial activity against community acquired methicillin-resistant Staphylococcus aureus HT20010734 in Mueller-Hinton medium; assay type: functional; procedure, shortened: as §1
Staphylococcus aureus [5] = test: Antibacterial activity against Staphylococcus aureus LUG855 in Mueller-Hinton medium; assay type: functional; procedure, shortened: as §1
Staphylococcus aureus [6] = test: Antibacterial activity against community acquired methicillin-resistant Staphylococcus aureus HT20041010 in Mueller-Hinton medium; assay type: functional; procedure, shortened: as §1
Staphylococcus aureus [7] = test: Antibacterial activity against community acquired methicillin-resistant Staphylococcus aureus HT20040332 in Mueller-Hinton medium; assay type: functional; procedure, shortened: as §1
Staphylococcus aureus [8] = test: Antibacterial activity against community acquired methicillin-resistant Staphylococcus aureus HT20010734 in CCY medium; assay type: functional; procedure, shortened: as §1
Staphylococcus aureus [9] = test: Increase in Panton-Valentine leukocidin level in community acquired methicillin-resistant Staphylococcus aureus HT20010734 in CYY medium; assay type: functional, organism-based; procedure, shortened: as §2
Staphylococcus aureus [10] = test: Antibacterial activity against Staphylococcus aureus LUG855 in CCY media; assay type: functional; procedure, shortened: as §1
Staphylococcus aureus [11] = test: Antibacterial activity against community acquired methicillin-resistant Staphylococcus aureus HT20030203 in CCY media; assay type: functional; procedure, shortened: as §1
Staphylococcus aureus [12] = test: Antibacterial activity against community acquired methicillin-resistant Staphylococcus aureus HT20020488 in CCY medium; assay type: functional; procedure, shortened: as §1
Staphylococcus aureus [13] = test: Increase in Panton-Valentine leukocidin level in community acquired methicillin-resistant Staphylococcus aureus HT20040332 in CYY medium; assay type: functional, organism-based; procedure, shortened: as §2
Staphylococcus aureus [14] = test: Antibacterial activity against community acquired methicillin-resistant Staphylococcus aureus HT20040332 in CCY media; assay type: functional; procedure, shortened: as §1
Staphylococcus aureus [15] = test: Antibacterial activity against community acquired methicillin-resistant Staphylococcus aureus HT20030203 in Mueller-Hinton medium; assay type: functional; procedure, shortened: as §1
Staphylococcus aureus [16] = test: Increase in Panton-Valentine leukocidin level in community acquired methicillin-resistant Staphylococcus aureus HT20041010 in CYY medium; assay type: functional, organism-based; procedure, shortened: as §2
Staphylococcus aureus [17] = test: Increase in Panton-Valentine leukocidin level in community acquired methicillin-resistant Staphylococcus aureus HT20030203 in CYY medium; assay type: functional, organism-based; procedure, shortened: as §2
Staphylococcus aureus [18] = test: Decrease in Panton-Valentine leukocidin level in Staphylococcus aureus LUG855 in CCY medium; assay type: functional, organism-based; procedure, shortened: as §2
Staphylococcus aureus [19] = test: Decrease in Panton-Valentine leukocidin level in community acquired methicillin-resistant Staphylococcus aureus HT20010734 in CYY medium; assay type: functional, organism-based; procedure, shortened: as §2
Staphylococcus aureus [20] = test: Decrease in Panton-Valentine leukocidin level in community acquired methicillin-resistant Staphylococcus aureus HT20041010 in CYY medium; assay type: functional, organism-based; procedure, shortened: as §2
Staphylococcus aureus [21] = test: Decrease in Panton-Valentine leukocidin level in community acquired methicillin-resistant Staphylococcus aureus HT20030203 in CYY medium; assay type: functional, organism-based; procedure, shortened: as §2
Staphylococcus aureus [22] = test: Decrease in Panton-Valentine leukocidin level in community acquired methicillin-resistant Staphylococcus aureus HT20020488 in CYY medium; assay type: functional, organism-based; procedure, shortened: as §2
Staphylococcus aureus [23] = test: Decrease in Panton-Valentine leukocidin level in community acquired methicillin-resistant Staphylococcus aureus HT20040332 in CYY medium; assay type: functional, organism-based; procedure, shortened: as §2

Row | Structure (SMILES) | MIC (Staphylococcus aureus [1]) | MIC (Staphylococcus aureus [2]) | MIC (Staphylococcus aureus [4]) | MIC (Staphylococcus aureus [5]) | MIC (Staphylococcus aureus [6]) | MIC (Staphylococcus aureus [7]) | MIC (Staphylococcus aureus [8]) | MIC (Staphylococcus aureus [10]) | MIC (Staphylococcus aureus [11]) | MIC (Staphylococcus aureus [12]) | MIC (Staphylococcus aureus [14]) | MIC (Staphylococcus aureus [15]) | Activity (Staphylococcus aureus [18]) | Activity (Staphylococcus aureus [19]) | Activity (Staphylococcus aureus [20]) | Activity (Staphylococcus aureus [21]) | Activity (Staphylococcus aureus [22]) | Activity (Staphylococcus aureus [23]) | also measured
1 | Cc1onc(-c2ccccc2)c1C(=O)N[C@@H]1C(=O)N2[C@@H]1SC(C)(C)[C@@H]2C(=O)O [OXACILLIN] | 16 µg/mL (≈ 39.9 µM) | 8 µg/mL (≈ 19.9 µM) | 32 µg/mL (≈ 79.7 µM) | 0.12 µg/mL (≈ 0.299 µM) | 32 µg/mL (≈ 79.7 µM) | 16 µg/mL (≈ 39.9 µM) | 16 µg/mL (≈ 39.9 µM) | 0.06 µg/mL (≈ 0.149 µM) | 16 µg/mL (≈ 39.9 µM) | 8 µg/mL (≈ 19.9 µM) | 8 µg/mL (≈ 19.9 µM) | 32 µg/mL (≈ 79.7 µM) | – | – | – | – | – | – | Activity (Staphylococcus aureus [3]): Active; Activity (Staphylococcus aureus [9]): Active; Activity (Staphylococcus aureus [13]): Active; Activity (Staphylococcus aureus [16]): Active; Activity (Staphylococcus aureus [17]): Active
2 | CCC[C@@H]1C[C@@H](C(=O)N[C@@H]([C@H]2O[C@H](SC)[C@H](O)[C@@H](O)[C@H]2O)[C@H](C)Cl)N(C)C1 [CLINDAMYCIN] | > 128 µg/mL | > 128 µg/mL | 0.12 µg/mL (≈ 0.282 µM) | 0.06 µg/mL (≈ 0.141 µM) | > 128 µg/mL | > 128 µg/mL | 0.25 µg/mL (≈ 0.588 µM) | 0.12 µg/mL (≈ 0.282 µM) | 0.25 µg/mL (≈ 0.588 µM) | > 128 µg/mL | > 128 µg/mL | 0.12 µg/mL (≈ 0.282 µM) | Dose-dependent effect | Dose-dependent effect | Dose-dependent effect | Dose-dependent effect | Dose-dependent effect | Dose-dependent effect | –
3 | CC(=O)O[C@H]1C[C@@]2(C)[C@@H](C[C@@H](O)[C@H]3[C@@]4(C)CC[C@@H](O)[C@@H](C)[C@@H]4CC[C@@]32C)/C1=C(\CCC=C(C)C)C(=O)O [FUSIDIC ACID] | 128 µg/mL (≈ 248 µM) | 4 µg/mL (≈ 7.74 µM) | – | < 0.03 µg/mL | > 128 µg/mL | – | – | < 0.03 µg/mL | 0.06 µg/mL (≈ 0.116 µM) | 4 µg/mL (≈ 7.74 µM) | – | 0.12 µg/mL (≈ 0.232 µM) | – | – | – | – | – | – | –
4 | CC(=O)NC[C@H]1CN(c2ccc(N3CCOCC3)c(F)c2)C(=O)O1 [LINEZOLID] | – | 0.5 µg/mL (≈ 1.48 µM) | 0.5 µg/mL (≈ 1.48 µM) | 1 µg/mL (≈ 2.96 µM) | 1 µg/mL (≈ 2.96 µM) | 1 µg/mL (≈ 2.96 µM) | – | – | – | – | – | 1 µg/mL (≈ 2.96 µM) | Dose-dependent effect | Dose-dependent effect | Dose-dependent effect | Dose-dependent effect | Dose-dependent effect | Dose-dependent effect | –
